pKi: −log10 of the molar value. Where only a bound is given, the exact number is not on record here.

For one assay, the target named is D(1A) dopamine receptor (Rattus norvegicus, UniProt P18901).
The target in the next assay is D(2) dopamine receptor (Rattus norvegicus, UniProt P61169). The assay can be described thus: Binding affinity against Dopamine receptor D2 from rat striatal membranes, using [3H]sulpiride as radioligand. Summed up: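 Rat (male Sprague–Dawley, 200–250 g) caudate putamen membranes, freshly prepared in 50 mM Tris pH 7.4 and washed by centrifugation. Incubation with 3 nM [³H]sulpiride (final) for 30 min at 37 °C, in triplicate. Nonspecific binding defined with 10 μM sulpiride. Filtration, scintillation counting, Ki by LIGAND; at least three determinations.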
D(2) dopamine receptor, sequence (P61169 whole entry): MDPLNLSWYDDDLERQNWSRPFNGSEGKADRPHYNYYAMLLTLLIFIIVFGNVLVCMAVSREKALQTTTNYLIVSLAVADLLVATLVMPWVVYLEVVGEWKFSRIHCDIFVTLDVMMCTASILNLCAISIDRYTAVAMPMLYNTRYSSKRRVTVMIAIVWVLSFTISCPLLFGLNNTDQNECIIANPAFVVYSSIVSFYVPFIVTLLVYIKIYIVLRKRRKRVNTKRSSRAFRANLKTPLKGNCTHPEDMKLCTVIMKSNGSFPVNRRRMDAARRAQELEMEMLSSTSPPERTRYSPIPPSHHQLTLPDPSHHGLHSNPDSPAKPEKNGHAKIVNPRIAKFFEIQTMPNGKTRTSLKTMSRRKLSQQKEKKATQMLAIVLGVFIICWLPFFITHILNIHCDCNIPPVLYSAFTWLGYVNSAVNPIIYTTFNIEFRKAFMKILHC

D(1A) dopamine receptor, sequence (P18901 whole entry): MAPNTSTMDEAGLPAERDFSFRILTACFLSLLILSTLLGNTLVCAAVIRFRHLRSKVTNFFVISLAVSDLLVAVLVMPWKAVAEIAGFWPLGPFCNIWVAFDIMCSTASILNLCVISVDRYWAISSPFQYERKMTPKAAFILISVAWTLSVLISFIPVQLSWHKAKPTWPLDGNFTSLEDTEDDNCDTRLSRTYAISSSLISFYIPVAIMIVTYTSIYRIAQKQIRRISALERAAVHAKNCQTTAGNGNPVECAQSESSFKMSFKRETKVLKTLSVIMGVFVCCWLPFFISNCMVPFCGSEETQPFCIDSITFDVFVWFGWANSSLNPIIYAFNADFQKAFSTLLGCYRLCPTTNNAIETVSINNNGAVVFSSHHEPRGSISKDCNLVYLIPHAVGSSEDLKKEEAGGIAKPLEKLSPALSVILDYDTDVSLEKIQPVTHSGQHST

As to `O=CNCCCCCCN1CCc2cc(Cl)c(O)cc2C(c2ccccc2)C1` (centres undefined), the pKi (as a rule, −log10 of the Ki, conventionally taken in molar units) is 6.26 on D(1A) dopamine receptor and 5.69 at D(2) dopamine receptor. In the same order, the values of `NCCCCCCN1CCc2cc(Cl)c(O)cc2C(c2ccccc2)C1` (centres undefined) are 6.49 and 5.60. Consider `CN(C)CCCCN1CCc2cc(Cl)c(O)cc2C(c2ccccc2)C1` (centres undefined), for which the figures for the pKi at D(1A) dopamine receptor and on D(2) dopamine receptor were 6.09 and 5.38, respectively. The corresponding values for `CN(C)CCCCCCN1CCc2cc(Cl)c(O)cc2C(c2ccccc2)C1` (centres undefined) are 7.31 and 5.46. The corresponding values for `NCCCC(=O)N1CCc2cc(Cl)c(O)cc2C(c2ccccc2)C1` (centres undefined) are 6.22 and 5.13. `BC#N.CN(C)CCCCCCN1CCc2cc(Cl)c(O)cc2C(c2ccccc2)C1` (centres undefined) had a pKi at D(1A) dopamine receptor of 6.85.

Consider `CNCCCCN1CCc2cc(Cl)c(O)cc2C(c2ccccc2)C1` (centres undefined), for which the figures for the pKi at D(1A) dopamine receptor and at D(2) dopamine receptor were 6.97 and less than 5.00, respectively. For `NCCCCN1CCc2cc(Cl)c(O)cc2C(c2ccccc2)C1` (centres undefined), the pKi on D(1A) dopamine receptor is 7.12; at D(2) dopamine receptor, 5.37.

For `CNCCCCCCN1CCc2cc(Cl)c(O)cc2C(c2ccccc2)C1` (centres undefined), the figures for the pKi at D(1A) dopamine receptor and at D(2) dopamine receptor were 7.12 and 5.45, respectively. Take `CCCCN1CCc2cc(Cl)c(O)cc2C(c2ccccc2)C1` (centres undefined): the pKi at D(1A) dopamine receptor was 6.20; on D(2) dopamine receptor it was 5.63. The corresponding values for `CN(C)CCCCN1CCc2cc(Br)c(O)cc2C(c2ccccc2)C1` (centres undefined) are 5.83 and less than 5.00. The corresponding values for `CN(C)CCCCN1CCc2cc(O)c(O)cc2C(c2ccccc2)C1` (centres undefined) are 5.32 and less than 5.00. For `COc1cc2c(cc1OC)C(c1ccccc1)CN(CCCCN(C)C)CC2` (centres undefined), the pKi at D(1A) dopamine receptor and on D(2) dopamine receptor was less than 5.00 each time. Regarding `COc1cc2c(cc1Br)CCN(CCCCN(C)C)CC2c1ccccc1` (centres undefined), the figures for the pKi on D(1A) dopamine receptor and on D(2) dopamine receptor were less than 5.00 and 5.60, respectively. The corresponding values for `COc1cc2c(cc1Cl)CCN(CCCCN(C)C)CC2c1ccccc1` (centres undefined) are less than 5.00 and 5.04.

(Values after ChEMBL document CHEMBL1128644, “(+/-)-(N-alkylamino)benzazepine analogs: novel dopamine D1 receptor antagonists” (J Med Chem, 1995).)
